# Data published in ChEMBL document CHEMBL1130165 (J Med Chem, 1997).
# What was measured:
# [1] = Ratio of solubility to that of paclitaxel solubility; format: ADME
# B16 = assay: Ratio of ED50 of compound to that of ED50 of paclitaxel; ED50 expressed as concentration which produces 50% inhibition of proliferation of B16 melanoma cells after 40h incubation; format: functional, Mus musculus
# Summary of the method: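 B16 melanoma cells were incubated with compound for 40 h. Each value is expressed as a ratio to the paclitaxel ED50.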
# [2] = Aqueous solubility was determined; format: physicochemical; details: aqueous medium (not further specified)
# [3] = molecular target: Tubulin beta-1 chain (Homo sapiens) (UniProt Q9H4B7); assay: Ratio of ED50 of compound to that of ED50 of paclitaxel; ED50 expressed as concentration which causes polymerization of 50% of the tubulin in microtubule assembly assay (in vitro); format: functional
# Tubulin beta-1 chain (Homo sapiens), sequence (Q9H4B7 whole entry): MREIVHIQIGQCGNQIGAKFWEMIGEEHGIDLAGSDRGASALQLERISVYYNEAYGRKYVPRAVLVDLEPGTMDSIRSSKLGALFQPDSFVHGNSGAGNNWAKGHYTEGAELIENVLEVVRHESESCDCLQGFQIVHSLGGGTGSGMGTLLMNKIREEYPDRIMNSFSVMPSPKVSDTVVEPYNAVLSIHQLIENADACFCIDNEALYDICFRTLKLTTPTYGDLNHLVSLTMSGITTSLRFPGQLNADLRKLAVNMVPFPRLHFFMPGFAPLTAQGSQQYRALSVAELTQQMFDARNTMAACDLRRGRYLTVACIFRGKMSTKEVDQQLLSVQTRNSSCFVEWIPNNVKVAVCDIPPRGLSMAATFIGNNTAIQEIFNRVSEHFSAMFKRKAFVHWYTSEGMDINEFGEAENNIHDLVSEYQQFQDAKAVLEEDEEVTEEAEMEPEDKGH
# Summary of the method: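 In vitro microtubule assembly assay. […] Each compound's ED50 is expressed as a ratio to the paclitaxel ED50.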
# [4] = Ratio of solubility to that of paclitaxel solubility; range 17-20; format: ADME
# [5] = Aqueous solubility was determined; range 5-6; format: physicochemical; details: aqueous medium (not further specified)
# [6] = Ratio of solubility to that of paclitaxel solubility; range 23-28; format: ADME
# [7] = Aqueous solubility was determined; range 6.8-8.4; format: physicochemical; details: aqueous medium (not further specified)
Structure (SMILES),Ratio [1],ED50 ratio (B16),solubility [2],ED50 ratio [3],further results
CC(=O)O[C@@]12COC1C[C@H](O)[C@@]1(C)C(=O)[C@H](O)C3=C(C)[C@@H](OC(=O)[C@H](O)[C@@H](NC(=O)Cc4cccs4)C(C)(C)C)C[C@@](O)([C@@H](OC(=O)c4ccccc4)[C@@H]12)C3(C)C (some centres undefined),23,3.3,6.7 µg/mL,–,–
CC(=O)O[C@@]12COC1C[C@H](O)[C@@]1(C)C(=O)[C@H](O)C3=C(C)[C@@H](OC(=O)[C@H](O)[C@@H](NC(=O)c4ccsc4)C(C)(C)C)C[C@@](O)([C@@H](OC(=O)c4ccccc4)[C@@H]12)C3(C)C (some centres undefined),16,1.2,4.7 µg/mL,–,–
CC(=O)O[C@@]12CO[C@@H]1C[C@H](O)[C@@]1(C)C(=O)[C@H](O)C3=C(C)[C@@H](OC(=O)[C@H](O)[C@@H](NC(=O)OC(C)(C)C)c4ccccc4)C[C@@](O)([C@@H](OC(=O)c4ccccc4)[C@H]21)C3(C)C.O.O.O [DOCETAXEL],–,0.41,–,0.45,Ratio [4]: 20; solubility [5]: 6 µg/mL
CC(=O)O[C@@]12COC1C[C@H](O)[C@@]1(C)C(=O)[C@H](O)C3=C(C)[C@@H](OC(=O)[C@H](O)[C@@H](NC(=O)C4CCCC4)C(C)(C)C)C[C@@](O)([C@@H](OC(=O)c4ccccc4)[C@@H]12)C3(C)C (some centres undefined),–,1.4,–,1.5,–
CC(=O)O[C@@]12COC1C[C@H](O)[C@@]1(C)C(=O)[C@H](O)C3=C(C)[C@@H](OC(=O)[C@H](O)[C@@H](NC(=O)OC(C)C)C(C)(C)C)C[C@@](O)([C@@H](OC(=O)c4ccccc4)[C@@H]12)C3(C)C (some centres undefined),1.7,1.2,0.5 µg/mL,–,–
CC(=O)O[C@@]12COC1C[C@H](O)[C@@]1(C)C(=O)[C@H](O)C3=C(C)[C@@H](OC(=O)[C@H](O)[C@@H](NC(=O)c4ccoc4)C(C)(C)C)C[C@@](O)([C@@H](OC(=O)c4ccccc4)[C@@H]12)C3(C)C (some centres undefined),–,2.3,–,1.6,–
CC(=O)O[C@@]12COC1C[C@H](O)[C@@]1(C)C(=O)[C@H](O)C3=C(C)[C@@H](OC(=O)[C@H](O)[C@@H](NC(=O)OC(C)(C)C)C(C)(C)C)C[C@@](O)([C@@H](OC(=O)c4ccccc4)[C@@H]12)C3(C)C (some centres undefined),110,0.4,33 µg/mL,–,–
CC(=O)O[C@@]12COC1C[C@H](O)[C@@]1(C)C(=O)[C@H](O)C3=C(C)[C@@H](OC(=O)[C@H](O)[C@@H](NC(=O)C4CCCCC4)C(C)(C)C)C[C@@](O)([C@@H](OC(=O)c4ccccc4)[C@@H]12)C3(C)C (some centres undefined),150,3.8,45 µg/mL,–,–
CC(=O)O[C@@]12COC1C[C@H](O)[C@@]1(C)C(=O)[C@H](O)C3=C(C)[C@@H](OC(=O)[C@H](O)[C@@H](NC(=O)C4CCC4)C(C)(C)C)C[C@@](O)([C@@H](OC(=O)c4ccccc4)[C@@H]12)C3(C)C (some centres undefined),80,3,24 µg/mL,–,–
CC(=O)O[C@@]12COC1C[C@H](O)[C@@]1(C)C(=O)[C@H](O)C3=C(C)[C@@H](OC(=O)[C@H](O)[C@@H](NC(=O)c4sccc4C)C(C)(C)C)C[C@@](O)([C@@H](OC(=O)c4ccccc4)[C@@H]12)C3(C)C (some centres undefined),–,1.3,–,1.4,–
CCC(CC)C(=O)N[C@H]([C@@H](O)C(=O)O[C@H]1C[C@@]2(O)[C@@H](OC(=O)c3ccccc3)[C@H]3[C@](C)(C(=O)[C@H](O)C(=C1C)C2(C)C)[C@@H](O)CC1OC[C@]13OC(C)=O)C(C)(C)C (some centres undefined),–,26,–,1.7,–
CC(=O)O[C@@]12COC1C[C@H](O)[C@@]1(C)C(=O)[C@H](O)C3=C(C)[C@@H](OC(=O)[C@H](O)[C@@H](NC(=O)c4cccs4)C(C)(C)C)C[C@@](O)([C@@H](OC(=O)c4ccccc4)[C@@H]12)C3(C)C (some centres undefined),–,0.53,–,0.42,Ratio [6]: 28; solubility [7]: 8.4 µg/mL
CCOC(=O)N[C@H]([C@@H](O)C(=O)O[C@H]1C[C@@]2(O)[C@@H](OC(=O)c3ccccc3)[C@H]3[C@](C)(C(=O)[C@H](O)C(=C1C)C2(C)C)[C@@H](O)CC1OC[C@]13OC(C)=O)C(C)(C)C (some centres undefined),32,3.4,9.7 µg/mL,–,–
CC(=O)O[C@H]1C(=O)[C@@]2(C)[C@H]([C@H](OC(=O)c3ccccc3)[C@]3(O)C[C@H](OC(=O)[C@H](O)[C@@H](NC(=O)c4ccccc4)c4ccccc4)C(C)=C1C3(C)C)[C@]1(OC(C)=O)CO[C@@H]1C[C@@H]2O [PACLITAXEL],1,1,–,–,–
CC(=O)O[C@@]12COC1C[C@H](O)[C@@]1(C)C(=O)[C@H](O)C3=C(C)[C@@H](OC(=O)[C@H](O)[C@@H](NC(=O)/C=C/c4cccs4)C(C)(C)C)C[C@@](O)([C@@H](OC(=O)c4ccccc4)[C@@H]12)C3(C)C (some centres undefined),–,–,1 µg/mL,–,–
CC(=O)O[C@@]12COC1C[C@H](O)[C@@]1(C)C(=O)[C@H](O)C3=C(C)[C@@H](OC(=O)[C@H](O)[C@@H](NC(=O)C4CC4)C(C)(C)C)C[C@@](O)([C@@H](OC(=O)c4ccccc4)[C@@H]12)C3(C)C (some centres undefined),150,2.1,45 µg/mL,–,–
CC(=O)O[C@@]12COC1C[C@H](O)[C@@]1(C)C(=O)[C@H](O)C3=C(C)[C@@H](OC(=O)[C@H](O)[C@@H](NC(=O)c4cccn4C)C(C)(C)C)C[C@@](O)([C@@H](OC(=O)c4ccccc4)[C@@H]12)C3(C)C (some centres undefined),1.8,1.2,0.5 µg/mL,–,–
CCCOC(=O)N[C@H]([C@@H](O)C(=O)O[C@H]1C[C@@]2(O)[C@@H](OC(=O)c3ccccc3)[C@H]3[C@](C)(C(=O)[C@H](O)C(=C1C)C2(C)C)[C@@H](O)CC1OC[C@]13OC(C)=O)C(C)(C)C (some centres undefined),–,1.5,–,1.7,–
CC(=O)O[C@@]12COC1C[C@H](O)[C@@]1(C)C(=O)[C@H](O)C3=C(C)[C@@H](OC(=O)[C@H](O)[C@@H](NC(=O)c4ccccc4)C(C)(C)C)C[C@@](O)([C@@H](OC(=O)c4ccccc4)[C@@H]12)C3(C)C (some centres undefined) [BUTITAXEL],9.3,7.5,2.8 µg/mL,–,–
CC(=O)O[C@@]12COC1C[C@H](O)[C@@]1(C)C(=O)[C@H](O)C3=C(C)[C@@H](OC(=O)[C@H](O)[C@@H](NC(=O)c4ccc(C)s4)C(C)(C)C)C[C@@](O)([C@@H](OC(=O)c4ccccc4)[C@@H]12)C3(C)C (some centres undefined),13,32,4 µg/mL,–,–
CCCCCCOC(=O)N[C@H]([C@@H](O)C(=O)O[C@H]1C[C@@]2(O)[C@@H](OC(=O)c3ccccc3)[C@H]3[C@](C)(C(=O)[C@H](O)C(=C1C)C2(C)C)[C@@H](O)CC1OC[C@]13OC(C)=O)C(C)(C)C (some centres undefined),–,12,–,2.3,–
CC(=O)O[C@@]12COC1C[C@H](O)[C@@]1(C)C(=O)[C@H](O)C3=C(C)[C@@H](OC(=O)[C@H](O)[C@@H](NC(=O)c4ccco4)C(C)(C)C)C[C@@](O)([C@@H](OC(=O)c4ccccc4)[C@@H]12)C3(C)C (some centres undefined),73,2.1,22 µg/mL,–,–
